Test [1] concerns immortalized mouse embryonic fibroblasts (MEFs). The format is cell-based. As to conditions: for IC50: Mus musculus, Fibroblast, read-out: estimated IC50, MEFs; for fold loss in activity in MEFs compared with cancer cell lines: estimated.
For the next test, the system named is SK-MEL2. Kind of test: Proliferation assay on SK-MEL2 cultured with reduced serum, 5% FBS. The format is cell-based. As to conditions: 5% FBS versus 10% FBS.
The next test concerns IL-2 reporter gene. Particulars: Jurkat T cells; data previously reported; ref Romo et al.[29]; cited from earlier work.
For test [2], the system named is xenograft mouse models, melanoma models. As to conditions: several xenograft mouse models; cited from earlier work.
For test [3], the system named is HeLa, RKO, HaCaT, Jurkat T, BAEC. In words: Cell proliferation assays, first generation, statements pooled over cell lines. As to conditions: for anti-proliferative IC50 values, in words: first generation protocol, cell lines tested. Format: cell-based.
The test system of a further test is cancer cell lines. Particulars: cell culture, variety of cancer cell lines; cited from earlier work.
In the next test the test system is DNA polymerases α and β. Particulars: read-out: IC50, DNA polymerases α and β; direct in vitro inhibition; cited from earlier work.
The next test deals with Jurkat T cells. In words: MTT cell proliferation assay, second-generation analogs, Jurkat T. The format is cell-based, human. Particulars: versus DMDAPatA (2). The gist of the method:
(§1)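 HeLa and SK-MEL2 cells were grown in DMEM, Jurkat T cells in RPMI 1640, each with 10% FBS and pen-strep at 37 °C, 5% CO2. Adherent lines were seeded at 2000 cells/well and allowed to recover overnight; Jurkat were seeded at 5000 cells/well with no recovery. Compound was given in 0.1% DMSO final for 72 h, then MTT read-out.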
A general note: Tetrazolium dyes change colour on reduction, which living cells bring about.

Another test concerns SK-MEL2 melanoma cells. Kind of test: MTT cell proliferation assay, second-generation analogs, SK-MEL2. The format is cell-based. Particulars: versus DMDAPatA (2). An outline of the steps:
as §1

Test [4] deals with HeLa, Jurkat T cells, and SK-MEL2. In words: MTT cell proliferation assays, statements pooled over all three cell lines. The format is cell-based. Particulars: for cell proliferation inhibition activity, in words: all cell lines tested.
The subject of test [5] is cap-dependent (eIF4AI/II-dependent) translation. In words: In vitro translation assay in rabbit reticulocyte lysate, cap-dependent cistron. Particulars: for fold loss of activity in in vitro translation assay: versus DMDAPatA (2). The format is biochemical. The gist of the method: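 Bicistronic reporter mRNA (cap-dependent firefly cistron; HCV IRES-driven Renilla cistron) was SP6-transcribed from linearized plasmid and purified. 200 ng RNA was translated in 20 μl rabbit reticulocyte lysate reactions with 70 mM KCl, 2 mM DTT and RNasin. Compound in DMSO was added at 5% (v/v) final. Reactions ran 1.5 h at 30 °C, then dual-luciferase read-out. Duplicates; 4 independent assays; IC50 by curve fitting, averaged.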

For a further test, the system named is HeLa. In words: MTT cell proliferation assay, second-generation analogs, HeLa. Format: cell-based, human. As to conditions: versus DMDAPatA (2). The gist of the method:
as §1

A value given as a limit tells only on which side of the number the result lay.

The term IC50 denotes the concentration that inhibits the measured activity by half.

As to `CC(/C=C/C(C)=C/[C@@H]1Cc2nc(cs2)CCCCC(=O)O[C@@H](C)C/C(C)=C/C=C\C(=O)O1)=C\CN(C)C` [Compound 2, C5-des-methyl, C3-des-amino pateamine A], the IC50 in test [1] was greater than 0.05 µM; in the test with DNA polymerases α and β, 3 to 19 µM. Besides, in test [1], the “fold loss in activity in MEFs compared with cancer cell lines” value is on record as “roughly 5 fold”. In addition, the “fold reduced anti-proliferative activity under 5% FBS” value in the test with SK-MEL2 is reported as “roughly 2 fold”. In addition, in the test with IL-2 reporter gene, the “IC50 (nM) IL-2 reporter gene assay” value was “sub-nanomolar”. For the same compound, the “anticancer activity in xenograft mouse models” value in test [2] is “potent anticancer activity in several xenograft mouse models with especially significant regressions in melanoma models”. Besides, the “fold lower activity than PatA in cell proliferation assays” value in test [3] (DMDAPatA versus PatA) is given as “roughly 10 fold”. The “anti-proliferative IC50 values, in words” value in [3] is listed as “single-digit nanomolar”. Moreover, the “anti-proliferative IC50 values in cancer cell lines, in words” value in the test on cancer cell lines was “approximately single-digit nanomolar”.
Take `C/C(Br)=C\[C@@H]1Cc2nc(cs2)CCCCC(=O)O[C@@H](C)C/C(C)=C/C=C\C(=O)O1` [Compound 5]: in the test on Jurkat T cells, the “fold loss of activity in Jurkat T cells” value is listed as no less than 700 fold. Besides, the “fold loss of activity in SK-MEL2 cells” value in the test with SK-MEL2 melanoma cells is no less than 700 fold.
In the case of `C/C(Br)=C\[C@@H]1Cc2nc(cs2)CCCCC(=O)O[C@@H](C)C/C(C)=C/C=C/C(=O)O1` [Compound 6], the “cell proliferation inhibition activity, in words” value in [4] was “inactive”.
Regarding `CC(/C=C/C(C)=C/[C@@H]1Cc2nc(cs2)CCCCC(=O)O[C@@H](C)C/C(C)=C/C=C\C(=O)O1)=C\CN1CCOCC1` [Compound 9b], in test [1], the IC50 was greater than 2 µM and the “fold loss in activity in MEFs compared with cancer cell lines” value is “roughly 5 fold”. For the same compound, in the test on SK-MEL2, the “fold increase of activity under 5% FBS” value is on record as “roughly 2 fold”. In test [5], the “fold loss of activity in in vitro translation assay” value is “roughly 3 fold”. In the test on Jurkat T cells, the “fold loss of activity in Jurkat T cells” value is reported as “at least 700 fold”. The “fold loss of activity in SK-MEL2 cells” value with SK-MEL2 melanoma cells is given as “approximately 25 fold”. For the same compound, in the test on HeLa, the “fold loss of activity in HeLa cells” value was “greater than 400 fold”.
`CC(/C=C/C(C)=C/[C@@H]1Cc2nc(cs2)CCCCC(=O)O[C@@H](C)C/C(C)=C/C=C\C(=O)O1)=C\CN1CCCC1` [Compound 9c]: in test [1], the IC50 is greater than 0.1 µM. Moreover, the “fold loss of activity in all cell lines” value in [4] (versus DMDAPatA (2), HeLa, SK-MEL2, Jurkat T) was roughly 2 fold. In test [5], the “fold loss of activity in in vitro translation assay” value turned out to be 2 fold.
Regarding `CC(/C=C/C=C/CO)=C\[C@@H]1Cc2nc(cs2)CCCCC(=O)O[C@@H](C)C/C(C)=C/C=C\C(=O)O1` [Compound 9e], in test [5] (rabbit reticulocyte lysate, 30 °C, 1.5 h, ± 1 standard deviation, N.E. = no effect up to concentration (nM) in parentheses), the “IC50 (nM) cap-dependent translation inhibition” value is “a degree of activity at high concentration”.
Take `CC(/C=C/C(C)=C/[C@@H]1Cc2nc(cs2)CCCCC(=O)O[C@@H](C)C/C(C)=C/C#CC(=O)O1)=C\CN(C)C` [Compound 10a]: the “cell proliferation inhibition activity, in words” value in test [4] is “no effect was observed”.
Still for that read-out and setting: the same measure for `COCCC/C=C/C(C)=C/[C@@H]1Cc2nc(cs2)CCCCC(=O)O[C@@H](C)C/C(C)=C/C#CC(=O)O1` [Compound 10f]: “did not demonstrate any significant cell proliferation inhibition activity”; for `CC(/C=C/CCCO)=C\[C@@H]1Cc2nc(cs2)CCCCC(=O)O[C@@H](C)C/C(C)=C/C#CC(=O)O1` [Compound 10g]: “did not demonstrate any significant cell proliferation inhibition activity”.
Consider `CC(/C=C/C(C)=C/[C@@H]1Cc2nc(cs2)[C@@H](C)C[C@@H](N)CC(=O)O[C@@H](C)C/C(C)=C/C=C\C(=O)O1)=C\CN(C)C` [PatA (1), pateamine A, reference compound], for which the “anti-proliferative IC50 values, in words” value in test [3] was “sub-nanomolar”. Besides, in the test on cancer cell lines, the “anti-proliferative IC50 values in cancer cell lines, in words” value is reported as “sub-nanomolar range”.

The values are drawn from publication PMC3958936 (Bioorganic & medicinal chemistry, 2013).
